{"source": "paper PMC3437246", "about": "(Biochemistry, 2012)", "key": {"RB69pol Y567A mutant": {"target": "RB69pol Y567A mutant (Escherichia phage RB69, UniProt Q38087, D222A/D327A/Y567A)", "sequence (Q38087 whole entry D222A/D327A/Y567A)": "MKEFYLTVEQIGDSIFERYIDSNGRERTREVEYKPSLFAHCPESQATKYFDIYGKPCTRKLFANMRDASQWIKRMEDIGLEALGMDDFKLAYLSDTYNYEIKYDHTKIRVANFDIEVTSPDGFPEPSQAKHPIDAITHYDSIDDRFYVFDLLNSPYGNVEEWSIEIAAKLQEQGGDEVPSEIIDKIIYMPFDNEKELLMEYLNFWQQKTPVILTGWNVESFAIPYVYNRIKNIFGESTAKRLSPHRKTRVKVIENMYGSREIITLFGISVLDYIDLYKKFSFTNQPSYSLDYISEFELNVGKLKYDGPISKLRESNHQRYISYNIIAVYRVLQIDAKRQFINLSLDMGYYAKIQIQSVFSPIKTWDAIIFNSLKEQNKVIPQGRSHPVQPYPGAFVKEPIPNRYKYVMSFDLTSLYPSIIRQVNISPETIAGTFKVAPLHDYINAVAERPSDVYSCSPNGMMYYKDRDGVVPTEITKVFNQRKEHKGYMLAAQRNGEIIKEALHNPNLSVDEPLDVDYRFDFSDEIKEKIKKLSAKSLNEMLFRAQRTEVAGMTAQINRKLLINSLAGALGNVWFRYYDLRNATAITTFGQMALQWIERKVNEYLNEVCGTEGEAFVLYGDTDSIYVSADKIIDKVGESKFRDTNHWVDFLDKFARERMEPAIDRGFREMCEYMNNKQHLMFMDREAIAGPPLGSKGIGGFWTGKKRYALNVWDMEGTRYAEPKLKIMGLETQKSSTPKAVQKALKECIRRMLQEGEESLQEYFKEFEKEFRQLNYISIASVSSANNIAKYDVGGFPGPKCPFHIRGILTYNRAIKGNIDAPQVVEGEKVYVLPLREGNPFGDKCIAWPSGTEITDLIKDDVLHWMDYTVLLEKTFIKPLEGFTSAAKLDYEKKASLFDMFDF", "assay_type": "biochemical, bacteriophage RB69", "conditions": "for Kpol/Kd,app / kpol: Y567A mutant, template tC°; for kpol: 23°C, 10 mM Mg2+", "in_short": "(§1)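 Single-turnover rapid quench was run at 23°C in 66 mM Tris-HCl pH 7.4 using exonuclease-deficient RB69pol. Enzyme plus 5'-32P primer/tC° template was mixed with Mg2+ and varying dNTP for 5 ms to 1 min (final 1 μM enzyme, 90 nM P/T, 10 mM Mg2+). Reactions were EDTA-quenched and resolved on 8 M urea PAGE. kobs came from single-exponential fits, then kpol and Kd,app from a hyperbolic fit; efficiency is kpol/Kd,app.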"}, "Y567A-P/T binary complex": {"target": "Y567A-P/T binary complex (Escherichia phage RB69, UniProt Q38087, D222A/D327A/Y567A)", "sequence (Q38087 whole entry D222A/D327A/Y567A, one chain of several)": "as the sequence (Q38087 whole entry D222A/D327A/Y567A) above", "test": "Equilibrium fluorescence titration of dNTP opposite tC°", "assay_type": "binding, bacteriophage RB69", "conditions": "1mM dNTP added to Y567A-P/T binary complex", "in_short": "(§2)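 Exonuclease-deficient (D222A/D327A) RB69pol, wild type or Y567A, was expressed in E. coli BL21(DE). Enzyme at 1 μM was mixed with 300 nM 3'-dideoxy (ddC) terminated 13/18mer P/T carrying tC° at template position n, in 66 mM Tris-HCl pH 7.4 with 10 mM MgSO4 at 23°C. Excitation was 364 nm and emission was scanned 380–700 nm. Spectra were corrected for enzyme and buffer fluorescence.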"}, "wt RB69pol": {"target": "wt RB69pol (Escherichia phage RB69, UniProt Q38087, D222A/D327A)", "sequence (Q38087 whole entry D222A/D327A)": "as the sequence (Q38087 whole entry D222A/D327A/Y567A) above, with A567Y counted along it", "assay_type": "biochemical, bacteriophage RB69", "conditions": "template tC°; for kpol: 23°C, 10 mM Mg2+", "in_short": "as §1"}, "[1]": {"target": "T1, wt RB69pol-P/T binary complex (Escherichia phage RB69, UniProt Q38087, D222A/D327A)", "T1 sequence (Q38087 whole entry D222A/D327A, one chain of several)": "as the sequence (Q38087 whole entry D222A/D327A/Y567A) above, with A567Y counted along it", "test": "Stopped-flow fluorescence of tC° quenching on dGTP binding", "set-up": "species or system bacteriophage RB69", "conditions": "full quenching within instrument dead-time (< 2 ms)"}, "Y567A RB69pol mutant": {"target": "Y567A RB69pol mutant (Escherichia phage RB69, UniProt Q38087, D222A/D327A/Y567A)", "sequence (Q38087 whole entry D222A/D327A/Y567A)": "as the sequence (Q38087 whole entry D222A/D327A/Y567A) above", "test": "Stopped-flow fluorescence of tC° quenching on dGTP binding", "set-up": "species or system bacteriophage RB69"}, "[2]": {"target": "T1, wt RB69pol-P/T binary complex", "test": "Equilibrium fluorescence titration of dNTP opposite tC°", "assay_type": "binding, bacteriophage RB69", "conditions": "1mM dNTP added to wt RB69pol-P/T binary complex", "in_short": "as §2"}}, "note": "Where two headings read alike, the source gives them in different places."}
{"smiles": "Nc1ncnc2c1ncn2[C@H]1C[C@H](O)[C@@H](COP(=O)(O)OP(=O)(O)OP(=O)(O)O)O1", "note": "[dATP]", "values": [{"measurement": "fold increase of incorporation efficiency opposite tC°", "setting": "RB69pol Y567A mutant; Y567A mutant relative to wt RB69pol", "result": 200, "unit": "fold"}, {"measurement": "Kpol/Kd,app", "setting": "RB69pol Y567A mutant", "result": 700000, "unit": "M⁻¹ s⁻¹"}, {"measurement": "kpol", "setting": "RB69pol Y567A mutant", "result": "180 ± 10", "unit": "s⁻¹"}, {"measurement": "kpol", "setting": "RB69pol Y567A mutant; listed as dAMP", "result": 180, "unit": "s⁻¹"}, {"measurement": "quenching of tC° fluorescence", "setting": "Y567A-P/T binary complex", "result": "~15", "unit": "%"}, {"measurement": "Kpol/Kd,app", "setting": "wt RB69pol", "result": 3500, "unit": "M⁻¹ s⁻¹"}, {"measurement": "fold difference in kpol between dGMP and dAMP", "setting": "wt RB69pol", "result": 40, "unit": "fold"}, {"measurement": "kpol", "setting": "wt RB69pol", "result": "6 ± 0.2", "unit": "s⁻¹"}, {"measurement": "kpol", "setting": "wt RB69pol; listed as dAMP", "result": 6, "unit": "s⁻¹"}]}
{"smiles": "Nc1nc2c(ncn2[C@H]2C[C@H](O)[C@@H](COP(=O)(O)OP(=O)(O)OP(=O)(O)O)O2)c(=O)[nH]1", "note": "[dGTP]", "values": [{"measurement": "rate of tC° fluorescence quenching", "setting": "[1]", "result": "greater than 500 s^−1"}, {"measurement": "Kpol/Kd,app", "setting": "RB69pol Y567A mutant", "result": "4.3e+07", "unit": "M⁻¹ s⁻¹"}, {"measurement": "kpol", "setting": "RB69pol Y567A mutant", "result": "170 ± 10", "unit": "s⁻¹"}, {"measurement": "quenching of tC° fluorescence", "setting": "Y567A-P/T binary complex", "result": "about 30%"}, {"measurement": "rate of tC° fluorescence quenching", "setting": "Y567A RB69pol mutant", "result": "> 500", "unit": "s⁻¹"}, {"measurement": "quenching of tC° fluorescence", "setting": "[2]", "result": "about 30%"}, {"measurement": "Kpol/Kd,app", "setting": "wt RB69pol", "result": "1.8e+06", "unit": "M⁻¹ s⁻¹"}, {"measurement": "kpol", "setting": "wt RB69pol", "result": "250 ± 7", "unit": "s⁻¹"}]}
